Compound activity as filed in PubChem.
Sampled rows, rich in hits. Any-hit rate of the full collection: about 0.7%.
GSK3 alpha inh – blockers of GSK3A enzyme activity – biochemical, luminescence, cell-free homogeneous, HTS, primary screen; Glycogen synthase kinase-3 alpha (Homo sapiens), P49840; GSK-3 alpha kinase, ADP-Glo luminescence, 60 min; inhibition, % at 10 µM; hit rate 0.1% among 320,000;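 active means more than half of replicates show inhibition above 20%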;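 further: GST-tagged GSK-3 alpha with peptide substrate and 25 µM ATP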
GSK3B inh – human GSK3beta kinase inhibitors, primary screen, biochemical, cell-free homogeneous, HTS. Glycogen synthase kinase-3 beta (Homo sapiens), P49841. GST-GSK3beta kinase, ADP-Glo luminescence, 60 min; hits give low values. activity score (negative = inhibition), % at 10 µM. hit rate 0.038% among 300,000;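 active means more than half of replicate wells score below -50%, meaning over 50% inhibition versus plate controls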
Target sequence (P49841 whole entry, looked up): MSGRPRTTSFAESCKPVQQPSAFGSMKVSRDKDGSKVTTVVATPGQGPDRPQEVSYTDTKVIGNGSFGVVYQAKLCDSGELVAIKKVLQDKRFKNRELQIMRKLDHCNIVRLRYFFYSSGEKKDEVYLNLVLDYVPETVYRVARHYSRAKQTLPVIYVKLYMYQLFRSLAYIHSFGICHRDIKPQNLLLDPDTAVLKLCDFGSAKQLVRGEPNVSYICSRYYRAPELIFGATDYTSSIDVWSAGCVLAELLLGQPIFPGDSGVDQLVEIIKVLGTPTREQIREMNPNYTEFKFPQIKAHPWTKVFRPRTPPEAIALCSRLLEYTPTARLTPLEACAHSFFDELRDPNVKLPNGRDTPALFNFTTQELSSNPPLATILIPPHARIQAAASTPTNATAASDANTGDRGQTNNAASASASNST
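Assay system: GST-tagged human GSK3beta kinase, cell-free; Input: 1.6 ng GSK3beta; Medium: Tris/MgCl2 kinase buffer; Timing: 60 min enzyme reaction, room temperature; Signal: ADP-Glo luminescence quantifying ADP generated by kinase; Evaluation: score relative to plate controls; Benchmarks: DMSO neutral wells and GW8510 at 20 µM as positive.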
Lipid droplet – inhibitors of hepatocyte lipid droplet formation, primary screen, imaging, high-throughput imaging, BODIPY stain. AML12 mouse hepatocytes, oleate lipid droplets. inhibition, % at 6.5 µM. hit rate 0.4% among 240,000. AID 1656, 2009;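 active means lipid droplet intensity inhibited by at least 50%, with more than 500 cells counted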
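Assay system: AML12 mouse liver cells | Compound dosing: One dose, 6.5 µM compound | Read-out basis: Droplet intensity reduction, % inhibition | Measured by: Fluorescence imaging, 20x objective, two fields per well | Schedule: Overnight treatment with compound plus oleate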
Rce1 inh – yeast Rce1p protease inhibitors, primary screen, biochemical, fluorescence, cell-free homogeneous; CAAX prenyl protease 2 (Saccharomyces cerevisiae (strain ATCC 204508 / S288c)), Q03530; yeast membranes, quenched prenylated peptide cleavage fluorescence; calls only; hit rate 0.27% among 290,000; AID 2563, 2010;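 active means fall in fluorescence gain of 50% or more versus controls, with final raw signal at or below 3038400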
STK33 inh – inhibitors of purified STK33 kinase, primary screen, biochemical, ADP-Glo luminescence, homogeneous, cell-free | MBP phosphorylation | hit rate 0.073% among 320,000 | inhibition, % at 10 µM | Serine/threonine-protein kinase 33 (Homo sapiens), Q9BYT3;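 active means inhibition at or above 25%, using the most active replicate where run in duplicate; inactive means inhibition below 25%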
HSV replic up – enhancers of HSV replication in host cells, fold increase, host cell viability; HSV replication augmentation in cells; maximum fold increase; hit rate 0.005% among 220,000; in the data active means maximum fold increase above about 1.5; tested in PC3 cells
Hits are given with their value; - = inactive; . = no result shown; + = active, no number.

SMILES | GSK3 alpha inh | GSK3B inh | Lipid droplet | Rce1 inh | STK33 inh | HSV replic up
O=C(OCCCOC(=O)c1ccc(O)cc1)c1ccc(O)cc1 | . | -79.7 | - | - | - | .
C=CCn1c(SCc2c(Cl)cccc2Cl)nnc1-c1cccnc1 | - | - | - | - | - | -
COc1ccccc1NC(=O)Cc1nnc(SCC(=O)Nc2nccs2)n1C | - | - | - | + | - | .
N#Cc1nc(-c2ccco2)oc1N1CCN(C(c2ccccc2)c2ccccc2)CC1 | - | - | - | + | - | -
COCCn1c(SCC#N)nnc1-c1ccc([N+](=O)[O-])cc1 | - | - | - | - | - | -
CC(OC(=O)Cn1cnc2c1c(=O)n(C)c(=O)n2C)C(=O)N(C)c1ccccc1 (stereo unspecified) | - | - | . | - | - | .
COc1cc(/C=N/Nc2nc(N3CCCCC3)nc(N3CCCCC3)n2)ccc1OC(=O)c1ccco1 | - | - | - | - | - | -
COc1ccccc1-c1cc(C(F)(F)F)nc(S(=O)(=O)CCCC(=O)NCc2ccc(F)cc2)n1 | - | - | - | + | - | -
Cc1cc(N2CCN(C)CC2)nc2ccc(NC(=O)c3ccc(Br)o3)cc12 | - | - | - | - | 33.5 | -
COc1cccc2c1cc1c(=O)n(CC(=O)NCCCN3CCCCC3)nc(C)n12 | - | -60 | - | - | - | .
O=C(COC(=O)c1cc(-c2cccs2)nn1-c1ccccc1)Nc1ccc(F)c([N+](=O)[O-])c1 | - | - | - | - | - | -
Cc1ccnc(NC(=O)C(C)n2cc([N+](=O)[O-])cn2)c1 (stereo unspecified) | - | -74 | - | - | - | -
CCC(=O)Nc1cccc(-c2cn3ccccc3n2)c1 | - | - | - | - | - | -
Cc1ccc(S(=O)(=O)Cc2cn3cccnc3n2)cc1 | . | - | . | + | . | -
COc1cc(C2c3sc(=O)[nH]c3SC3C4CCC(C4)C23)ccc1O (stereo unspecified) | 77.6 | - | . | - | - | -
CC(=O)Nc1ccc(NC(=O)C(C)Oc2ccccc2C(=O)NCc2ccccc2)cc1 (stereo unspecified) | - | . | . | . | - | .
Cc1cc(C)n(-c2nc(Nc3ccccc3)nc(-n3nc(C)cc3C)n2)n1 | - | - | . | - | - | -
O=C(NNC(=O)C1CC1)c1ccc(F)cc1F | - | . | . | . | - | .
CCOC(=O)c1ccc(N2CCN(c3ccccc3F)CC2)c(NC(=O)Nc2cccc(OC)c2)c1 | - | - | 57 | - | - | -
CN(C)CCCNc1nc(N)c([N+](=O)[O-])c(NC2CCCCC2)n1 | 98 | -81 | - | - | - | .
Cc1ccc(-c2oc3ncnc(N)c3c2-c2ccc(C)cc2)cc1 | - | - | - | - | - | -
CC(C)CCNc1nc(N)c([N+](=O)[O-])c(NC2CCCCC2)n1 | - | - | - | - | - | .
CC(=O)N(C)c1ccc(NC(=O)/C=C/c2ccccc2Cl)cc1 | - | - | . | + | - | -
CCC(C)NC(=O)CN(c1ccc(Cl)c(Cl)c1)S(C)(=O)=O (stereo unspecified) | - | - | - | . | - | -
CCN(CC)c1ccc(NC(=O)c2ccc3c(c2)c(C)c(C)n3C)cc1 | - | - | 71.2 | - | - | -
SMILES | GSK3 alpha inh | GSK3B inh | Lipid droplet | Rce1 inh | STK33 inh | HSV replic up
CC1(c2nnc(-c3cccc(Cl)c3)o2)CC(c2cccc(Cl)c2)=NO1 (stereo unspecified) | - | - | . | - | - | -
COc1cc(C2c3sc(=O)[nH]c3SC3C(=O)N(c4ccc(C)cc4)C(=O)C32)ccc1O (stereo unspecified) | - | - | - | - | 31.3 | -
CN(c1ccccc1)c1ccc(/C=N/NC(=O)CC#N)cc1 | - | - | - | + | - | -
Nc1nc(NCCO)nc(NC2CCCCC2)c1[N+](=O)[O-] | 86 | - | . | - | - | .
O=C(Nc1cccc(S(=O)(=O)Nc2ccc(Cl)cc2)c1)c1ccc[n+]([O-])c1 | - | - | - | - | - | -
CN(C)/C=N/c1nc2nccc(-c3ccc(F)cc3)n2n1 | - | - | . | + | - | -
